Assay results from ChEMBL document CHEMBL3632541, “Synthesis, antileishmanial activity and cytotoxicity of 2,3-diaryl- and 2,3,8-trisubstituted imidazo[1,2-a]pyrazines” (Eur J Med Chem, 2015).
Converted amounts (≈) assume the structure as drawn. The source made the active and inactive calls. The calls are words filed in the database; no cut-off is given here.

What was measured:
[1] = Therapeutic index, ratio of IC50 for BALB/c mouse peritoneal macrophages to IC50 for amastigote form of Leishmania major (MHOM/IL/81/BNI) in BALB/c mouse peritoneal macrophages; details: read-out: Ratio IC50
Leishmania major [2] = experiment: Antileishmanial activity against amastigote form of Leishmania major MHOM/IL/81/BNI amastigote in Balb/c mouse peritoneal macrophages after 4 days by May-Grunwald-Giemsa staining-based microscopic analysis; format: functional, organism-based; details: 96 h
Procedure, shortened: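 Peritoneal macrophages from Balb/c mice, 1.5 10⁵ cell/mL in RPMI 1640 + 15% FBS, left 24 h on glass slides (37 °C, 5% CO₂), then infected 24 h with stationary-phase promastigotes (1.5 × 10⁶/mL). Washed cultures exposed to 100, 10, 1 and 0.1 µM for 4 days. Fixed with methanol, Giemsa-stained. Amastigotes counted in 100 macrophages per duplicate well; IC50 from amastigotes/macrophage. Done twice.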

[3] = Inhibition of native porcine brain CK1 delta/epsilon using RRKHAAIGpSAYSITA as substrate and [gamma-33P]ATP after 30 mins by scintillation counting; design: species or system Sus scrofa
Procedure, shortened: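 Native porcine brain CK1δ/ε, in threefold-diluted buffer A (25 mM Mops pH 7.2, 15 mM MgCl₂, 5 mM EGTA, 1 mM DTT, phosphatase inhibitors). 25 μM CKS peptide substrate, 15 μM [γ-³³P]ATP, 30 min at 30 °C. Stopped on P81 paper, washed in 1% phosphoric acid, counted by scintillation. Blank subtracted; activity as % of the no-inhibitor value; DMSO controls.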

[4] = Inhibition of Leishmania major CK1.2 using RRKHAAIGpSAYSITA as substrate and [gamma-33P]ATP after 30 mins by scintillation counting
Procedure, shortened: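 Recombinant His-tagged L. major CK1.2 from E. coli, purified on cobalt beads. Assayed as for the porcine enzyme: CKS peptide substrate, 15 μM [γ-³³P]ATP, 30 min at 30 °C, P81 capture and scintillation counting. Activity as % of the no-inhibitor value.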

[5] = Therapeutic index, ratio of IC50 for BALB/c mouse peritoneal macrophages to IC50 for promastigote form of Leishmania major (MHOM/IL/81/BNI); details: read-out: Ratio IC50
[6] = Cytotoxicity against BALB/c mouse peritoneal macrophages assessed as cell viability after 48 hrs by trypan blue dye exclusion method; format: cell-based; details: Peritoneal macrophage cell
Leishmania amazonensis = experiment: Antileishmanial activity against axenic amastigote stage of Leishmania amazonensis MHOM/BR/76/LTB-012 by MTT method; format: functional, organism-based
Procedure, shortened: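 Axenic amastigotes, grown in MAA/20 medium at 32 ± 1 °C. IC50 by MTT micromethod; compounds from 10 mM DMSO stocks, DMSO ≤1% final.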

Leishmania major [7] = experiment: Antileishmanial activity against promastigote form of Leishmania major MHOM/IL/81/BNI after 96 hrs by spectrofluorimetric micromethod; format: functional, organism-based
[8] = Cytotoxicity against BALB/c mouse 3T3 clone A31 cells after 48 hrs by SRB assay method; format: cell-based; details: A31, 48 h
Procedure, shortened: (§1)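 Cells plated in growth medium and allowed to attach 24 h (37 °C, 5% CO₂). Time-zero plate fixed with TCA. Serial 4-fold dilutions added for 48 h. Cells fixed with cold TCA, stained with 0.2% SRB, dye solubilized in 10 mM Tris pH 10.5, absorbance read at 510 nm. GI50 is 50% absorbance reduction versus solvent controls, by linear regression. K562 counted by Coulter counter instead. 5-FU reference.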

[9] = Cytotoxicity against human M14 cells assessed as growth inhibition after 48 hrs by SRB assay method; format: cell-based; procedure, shortened: as §1
[10] = Cytotoxicity against human MCF7 cells assessed as growth inhibition after 48 hrs by SRB assay method; format: cell-based; procedure, shortened: as §1
[11] = Therapeutic index, ratio of IC50 for BALB/c mouse 3T3 clone A31 cells to IC50 for promastigote form of Leishmania major (MHOM/IL/81/BNI); format: cell-based; details: read-out: Ratio IC50
[12] = Cytotoxicity against human H460 cells assessed as growth inhibition after 48 hrs by SRB assay method; format: cell-based, NCI-H460; procedure, shortened: as §1
[13] = Cytotoxicity against human DU145 cells assessed as growth inhibition after 48 hrs by SRB assay method; format: cell-based, DU-145; procedure, shortened: as §1
[14] = Cytotoxicity against human K562 cells assessed as growth inhibition after 48 hrs by Coulter counter cell counting
[15] = Cytotoxicity against human HT-29 cells assessed as growth inhibition after 48 hrs by SRB assay method; format: cell-based; procedure, shortened: as §1
[16] = Cytotoxicity against human HuTu 80 cells assessed as growth inhibition after 48 hrs by SRB assay method; format: cell-based, HuTu80; procedure, shortened: as §1

Row | SMILES | selectivity ratio [1] | IC50 (Leishmania major [2]) | IC50 [3] | IC50 [4] | selectivity ratio [5] | IC50 [6] | Activity (Leishmania amazonensis) | IC50 (Leishmania major [7]) | IC50 [8] | GI50 at 48 h [9] | GI50 at 48 h [10] | selectivity ratio [11] | GI50 at 48 h [12] | GI50 at 48 h [13] | GI50 at 48 h [14] | GI50 at 48 h [15] | GI50 at 48 h [16]
1 | c1ccc(-c2nc3cnccn3c2-c2ccncc2)cc1 | 57 | 2.7 µM | 3.3 µM | 1.3 µM | 7.7 | 154 µM | inactive | 20.1 µM | – | – | – | – | – | – | – | – | –
2 | CN(C)c1nccn2c(-c3ccncc3)c(-c3ccc(F)cc3)nc12 | 52.5 | 0.8 µM | 2.1 µM | 0.99 µM | 6.6 | 42 µM | inactive | 6.4 µM | > 375 µM | > 125 µg/mL | 52 µg/mL (≈ 156 µM) | > 58.6 | > 125 µg/mL | > 125 µg/mL | > 125 µg/mL | > 125 µg/mL | 77 µg/mL (≈ 231 µM)
3 | CCOC(=O)c1ccc(-c2c(-c3ccccc3)nc3cnccn23)cc1 | – | – | – | > 10 µM | 2.9 | 49.8 µM | – | 17.5 µM | – | – | – | – | – | – | – | – | –
4 | CN(C)CCNc1nccn2c(-c3ccncc3)c(-c3ccc(F)cc3)nc12 | – | – | 1.6 µM | 0.52 µM | 1.6 | 57.8 µM | – | 35.3 µM | 101 µM | 19 µg/mL (≈ 50.5 µM) | 8 µg/mL (≈ 21.3 µM) | 2.9 | 34 µg/mL (≈ 90.3 µM) | 52 µg/mL (≈ 138 µM) | 14 µg/mL (≈ 37.2 µM) | 8 µg/mL (≈ 21.3 µM) | 24 µg/mL (≈ 63.8 µM)
5 | CN(C)CCNc1nccn2c(-c3ccncc3)c(-c3ccccc3)nc12 | – | – | 1.6 µM | 0.51 µM | 0.9 | 64.9 µM | – | 68.8 µM | 86.5 µM | 27 µg/mL (≈ 75.3 µM) | 6 µg/mL (≈ 16.7 µM) | 1.3 | 40 µg/mL (≈ 112 µM) | 47 µg/mL (≈ 131 µM) | 15 µg/mL (≈ 41.8 µM) | 6 µg/mL (≈ 16.7 µM) | 32 µg/mL (≈ 89.3 µM)
6 | Fc1ccc(-c2nc3c(NCCN4CCOCC4)nccn3c2-c2ccncc2)cc1 | – | – | 2.7 µM | 0.62 µM | 2.4 | 40.3 µM | – | 16.5 µM | 47.8 µM | 36 µg/mL (≈ 86 µM) | 19 µg/mL (≈ 45.4 µM) | 2.9 | 20 µg/mL (≈ 47.8 µM) | 39 µg/mL (≈ 93.2 µM) | 21 µg/mL (≈ 50.2 µM) | 27 µg/mL (≈ 64.5 µM) | 28 µg/mL (≈ 66.9 µM)
7 | c1ccc(-c2nc3c(NCCN4CCOCC4)nccn3c2-c2ccncc2)cc1 | – | – | 3.3 µM | 2.4 µM | 2.2 | 51.7 µM | – | 23.5 µM | – | – | – | – | – | – | – | – | –
8 | CN(C)c1nccn2c(I)c(-c3ccc(F)cc3)nc12 | – | – | > 10 µM | > 10 µM | – | – | – | > 100 µM | 99.4 µM | > 125 µg/mL | 3 µg/mL (≈ 7.85 µM) | – | 25 µg/mL (≈ 65.4 µM) | 40 µg/mL (≈ 105 µM) | > 125 µg/mL | > 125 µg/mL | 22 µg/mL (≈ 57.6 µM)
9 | O=[N+]([O-])c1ccc(-c2c(-c3ccccc3)nc3cnccn23)cc1 | – | – | – | > 10 µM | 4.2 | 114 µM | – | 27.6 µM | – | – | – | – | – | – | – | – | –
10 | O=c1[nH]cc(F)c(=O)[nH]1 [FLUOROURACIL] | – | – | – | – | – | – | – | – | – | 0.7 µg/mL (≈ 5.38 µM) | 0.3 µg/mL (≈ 2.31 µM) | – | 0.3 µg/mL (≈ 2.31 µM) | 1 µg/mL (≈ 7.69 µM) | 0.9 µg/mL (≈ 6.92 µM) | 0.4 µg/mL (≈ 3.08 µM) | 0.4 µg/mL (≈ 3.08 µM)
11 | CN(C)CCNc1nccn2c(I)c(-c3ccccc3)nc12 | – | – | > 10 µM | > 10 µM | 2.8 | 68.6 µM | – | 24.2 µM | 31.9 µM | 4 µg/mL (≈ 9.82 µM) | 9 µg/mL (≈ 22.1 µM) | 1.3 | 13 µg/mL (≈ 31.9 µM) | 20 µg/mL (≈ 49.1 µM) | 5 µg/mL (≈ 12.3 µM) | 4 µg/mL (≈ 9.82 µM) | 12 µg/mL (≈ 29.5 µM)
12 | N=C(N)c1ccc(OCCCCCOc2ccc(C(=N)N)cc2)cc1 [PENTAMIDINE] | 50.9 | 3 µM | – | – | 33.2 | 153 µM | – | 4.6 µM | – | – | – | – | – | – | – | – | –
13 | COc1ccc(-c2c(-c3ccccc3)nc3cnccn23)cc1 | – | – | – | > 10 µM | 3.5 | 60.2 µM | – | 17.4 µM | – | – | – | – | – | – | – | – | –
14 | Ic1c(-c2ccccc2)nc2c(NCCN3CCOCC3)nccn12 | – | – | > 10 µM | > 10 µM | 3 | 31.4 µM | – | 10.6 µM | 236 µM | 179 µg/mL (≈ 398 µM) | 29 µg/mL (≈ 64.5 µM) | 22.3 | 121 µg/mL (≈ 269 µM) | 47 µg/mL (≈ 105 µM) | 18 µg/mL (≈ 40.1 µM) | 22 µg/mL (≈ 49 µM) | 33 µg/mL (≈ 73.4 µM)
15 | Clc1cc(Cl)cc(-c2c(-c3ccccc3)nc3cnccn23)c1 | – | – | – | > 10 µM | 3.4 | 35.6 µM | – | 10.3 µM | – | – | – | – | – | – | – | – | –
16 | c1ccc(-c2nc3cnccn3c2-c2ccccc2)cc1 | – | – | – | > 10 µM | 1.6 | 41.4 µM | – | 26.2 µM | – | – | – | – | – | – | – | – | –
17 | CN(C)CCNc1nccn2c(I)c(-c3ccc(F)cc3)nc12 | – | – | > 10 µM | > 10 µM | 1.4 | 33.8 µM | – | 24.7 µM | 18.8 µM | 4 µg/mL (≈ 9.41 µM) | 5 µg/mL (≈ 11.8 µM) | 0.8 | 9 µg/mL (≈ 21.2 µM) | 13 µg/mL (≈ 30.6 µM) | 43 µg/mL (≈ 101 µM) | 4 µg/mL (≈ 9.41 µM) | 6 µg/mL (≈ 14.1 µM)
18 | Clc1cccc(-c2c(-c3ccccc3)nc3cnccn23)c1 | – | – | – | – | 3.5 | 51.5 µM | – | 14.5 µM | – | – | – | – | – | – | – | – | –
19 | CN(C)c1nccn2c(I)c(-c3ccccc3)nc12 | – | – | > 10 µM | > 10 µM | 4.3 | 29.2 µM | – | 6.8 µM | 35.7 µM | > 125 µg/mL | 3 µg/mL (≈ 8.24 µM) | 5.3 | 47 µg/mL (≈ 129 µM) | 39 µg/mL (≈ 107 µM) | 16 µg/mL (≈ 43.9 µM) | 38 µg/mL (≈ 104 µM) | 44 µg/mL (≈ 121 µM)
20 | Fc1ccc(-c2nc3c(NCCN4CCOCC4)nccn3c2I)cc1 | 466 | 0.2 µM | > 10 µM | > 10 µM | 33.3 | 93.2 µM | inactive | 2.8 µM | > 268 µM | > 125 µg/mL | > 125 µg/mL | > 95.6 | > 125 µg/mL | > 125 µg/mL | > 125 µg/mL | > 125 µg/mL | 73 µg/mL (≈ 156 µM)
21 | CN(C)c1nccn2c(-c3ccncc3)c(-c3ccccc3)nc12 | 15.3 | 9.4 µM | 2.4 µM | 0.48 µM | 4.6 | 144 µM | inactive | 31.3 µM | 155 µM | 84 µg/mL (≈ 266 µM) | 32 µg/mL (≈ 101 µM) | 5 | 70 µg/mL (≈ 222 µM) | 90 µg/mL (≈ 285 µM) | 48 µg/mL (≈ 152 µM) | 56 µg/mL (≈ 178 µM) | 50 µg/mL (≈ 159 µM)
